ChEMBL document CHEMBL3616416, “Imidazolidine-4-one derivatives in the search for novel chemosensitizers of Staphylococcus aureus MRSA: synthesis, biological evaluation and molecular modeling studies” (Eur J Med Chem, 2015)
Values after ≈ are worked out from the molar mass of the structure shown. Active and inactive are the calls of the source. The calls are words filed in the database; no cut-off is given here.

Tests used:
Staphylococcus aureus [1] = test: Antimicrobial activity against methicillin-resistant Staphylococcus aureus HEMSA incubated for 20 hrs by serial dilution broth microplate method; type: functional
Summary of the method: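 Broth microdilution MIC per CLSI in Mueller-Hinton broth against clinical isolate MRSA HEMSA 5. Bacterial suspension adjusted to OD 0.5, diluted 1:100 and added to serial two-fold dilutions of test agent. Ampicillin/sulbactam used at 2:1 ratio. Growth read after 20 h at 37 °C.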

[2] = target: T1, Methicillin resistance mecR1 protein (Staphylococcus aureus) (UniProt P0A0B1); test: Inhibition of MecR1 in methicillin-resistant Staphylococcus aureus HEMSA assessed as reduction in oxacillin A MIC at 0.5 mM incubated for 20 hrs by serial dilution broth microplate method
T1 sequence (whole entry): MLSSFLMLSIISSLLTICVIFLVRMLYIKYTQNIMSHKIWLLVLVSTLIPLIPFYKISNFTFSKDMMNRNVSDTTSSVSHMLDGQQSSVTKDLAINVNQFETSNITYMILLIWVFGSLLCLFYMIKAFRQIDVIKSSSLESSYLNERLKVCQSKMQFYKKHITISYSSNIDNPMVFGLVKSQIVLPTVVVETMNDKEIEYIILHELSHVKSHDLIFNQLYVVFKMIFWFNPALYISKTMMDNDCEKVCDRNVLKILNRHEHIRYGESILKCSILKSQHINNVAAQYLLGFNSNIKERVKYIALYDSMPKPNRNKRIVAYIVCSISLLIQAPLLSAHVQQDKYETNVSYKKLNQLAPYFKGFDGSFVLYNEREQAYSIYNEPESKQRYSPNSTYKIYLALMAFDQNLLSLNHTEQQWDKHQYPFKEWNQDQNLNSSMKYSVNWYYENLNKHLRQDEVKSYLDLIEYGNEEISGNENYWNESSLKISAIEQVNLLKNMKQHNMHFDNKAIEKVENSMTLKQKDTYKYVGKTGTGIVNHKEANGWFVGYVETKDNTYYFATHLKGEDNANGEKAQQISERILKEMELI
Summary of the method: (§1)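 Chemosensitization in MRSA HEMSA 5 measured by CLSI broth microdilution in Mueller-Hinton broth. Serial two-fold dilutions of antibiotic (oxacillin, cloxacillin, ampicillin/sulbactam 2:1, ciprofloxacin or neomycin) combined with compound at fixed concentration not exceeding ¼ of its own MIC. Inoculum OD 0.5 diluted 1:100. Read after 20 h at 37 °C. Result given as fold reduction of antibiotic MIC.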

Staphylococcus aureus [3] = test: Antimicrobial activity against Staphylococcus aureus ATCC 25923 incubated for 20 hrs by serial dilution broth microplate method; type: functional; details: ATCC 25923, 20 h
Summary of the method: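 Broth dilution per CLSI in Mueller-Hinton broth, serial two-fold dilutions; compounds alone against reference strain, inoculum from suspension at OD 0.5 diluted 1:100; read after 20 h at 37 °C. MIC taken as lowest concentration inhibiting growth.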

Staphylococcus aureus [4] = test: Potentiation of oxacillin-induced antibacterial activity against Staphylococcus aureus ATCC 25923 assessed as reduction in oxacillin MIC at 0.5 mM incubated for 20 hrs by serial dilution broth microplate method; type: functional, organism-based
Staphylococcus aureus [5] = test: Potentiation of neomycin-induced antibacterial activity against Staphylococcus aureus ATCC 25923 assessed as reduction in […] MIC incubated for 20 hrs by serial dilution broth microplate method; type: functional, organism-based
Staphylococcus aureus [6] = test: Potentiation of […] antibacterial activity against Staphylococcus aureus ATCC 25923 assessed as reduction in cloxacillin MIC incubated for 20 hrs by serial dilution broth microplate method; type: functional, organism-based
Staphylococcus aureus [7] = test: Resistance index, ratio of MIC for methicillin-resistant Staphylococcus aureus HEMSA to MIC for Staphylococcus aureus ATCC 25923; type: functional
[8] = target: T1, Methicillin resistance mecR1 protein (Staphylococcus aureus); test: Inhibition of MecR1 in methicillin-resistant Staphylococcus aureus HEMSA assessed as reduction in cloxacillin MIC at 0.0039 mM incubated for 20 hrs by serial dilution broth microplate method; summary of the method: as §1
[9] = target: T1, Methicillin resistance mecR1 protein (Staphylococcus aureus); test: Inhibition of MecR1 in methicillin-resistant Staphylococcus aureus HEMSA assessed as reduction in oxacillin A MIC at 0.0039 mM incubated for 20 hrs by serial dilution broth microplate method; summary of the method: as §1
[10] = target: T1, Methicillin resistance mecR1 protein (Staphylococcus aureus); test: Inhibition of MecR1 in methicillin-resistant Staphylococcus aureus HEMSA assessed as reduction in ampicillin and sulbactam MIC at 0.0039 mM incubated for 20 hrs by serial dilution broth microplate method; summary of the method: as §1
[11] = target: T1, Methicillin resistance mecR1 protein (Staphylococcus aureus); test: Inhibition of MecR1 in methicillin-resistant Staphylococcus aureus HEMSA assessed as reduction in neomycin MIC at 0.0039 mM incubated for 20 hrs by serial dilution broth microplate method; summary of the method: as §1
Staphylococcus aureus [12] = test: Potentiation of ciprofloxacin -induced antibacterial activity against Staphylococcus aureus ATCC 25923 assessed as reduction in […] MIC incubated for 20 hrs by serial dilution broth microplate method; type: functional, organism-based
[13] = target: T1, Methicillin resistance mecR1 protein (Staphylococcus aureus); test: Inhibition of MecR1 in methicillin-resistant Staphylococcus aureus HEMSA assessed as reduction in ciprofloxacin MIC at 0.0039 mM incubated for 20 hrs by serial dilution broth microplate method; summary of the method: as §1
Staphylococcus aureus [14] = test: Potentiation of […] antibacterial activity against Staphylococcus aureus ATCC 25923 assessed as reduction in ampicillin and sulbactam MIC MIC incubated for 20 hrs by serial dilution broth microplate method; type: functional, organism-based
Staphylococcus aureus [15] = test: Potentiation of oxacillin-induced antibacterial activity against Staphylococcus aureus ATCC 25923 assessed as reduction in oxacillin MIC at 0.0005 mM incubated for 20 hrs by serial dilution broth microplate method; type: functional, organism-based
[16] = target: T1, Methicillin resistance mecR1 protein (Staphylococcus aureus); test: Inhibition of MecR1 in methicillin-resistant Staphylococcus aureus HEMSA assessed as reduction in cloxacillin MIC at 0.5 mM incubated for 20 hrs by serial dilution broth microplate method; summary of the method: as §1
[17] = target: T1, Methicillin resistance mecR1 protein (Staphylococcus aureus); test: Inhibition of MecR1 in methicillin-resistant Staphylococcus aureus HEMSA assessed as reduction in ampicillin and sulbactam MIC at 0.5 mM incubated for 20 hrs by serial dilution broth microplate method; summary of the method: as §1
[18] = target: T1, Methicillin resistance mecR1 protein (Staphylococcus aureus); test: Inhibition of MecR1 in methicillin-resistant Staphylococcus aureus HEMSA assessed as reduction in neomycin MIC at 0.5 mM incubated for 20 hrs by serial dilution broth microplate method; summary of the method: as §1
[19] = target: T1, Methicillin resistance mecR1 protein (Staphylococcus aureus); test: Inhibition of MecR1 in methicillin-resistant Staphylococcus aureus HEMSA assessed as reduction in ciprofloxacin MIC at 0.5 mM incubated for 20 hrs by serial dilution broth microplate method; summary of the method: as §1
[20] = target: T1, Methicillin resistance mecR1 protein (Staphylococcus aureus); test: Inhibition of MecR1 in methicillin-resistant Staphylococcus aureus HEMSA assessed as reduction in oxacillin A MIC at 0.25 mM incubated for 20 hrs by serial dilution broth microplate method; summary of the method: as §1
[21] = target: T1, Methicillin resistance mecR1 protein (Staphylococcus aureus); test: Inhibition of MecR1 in methicillin-resistant Staphylococcus aureus HEMSA assessed as reduction in oxacillin A MIC at 0.125 mM incubated for 20 hrs by serial dilution broth microplate method; summary of the method: as §1
[22] = target: T1, Methicillin resistance mecR1 protein (Staphylococcus aureus); test: Inhibition of MecR1 in methicillin-resistant Staphylococcus aureus HEMSA assessed as reduction in ampicillin and sulbactam MIC at 0.25 mM incubated for 20 hrs by serial dilution broth microplate method; summary of the method: as §1
[23] = target: T1, Methicillin resistance mecR1 protein (Staphylococcus aureus); test: Inhibition of MecR1 in methicillin-resistant Staphylococcus aureus HEMSA assessed as reduction in ciprofloxacin MIC at 0.25 mM incubated for 20 hrs by serial dilution broth microplate method; summary of the method: as §1
[24] = target: T1, Methicillin resistance mecR1 protein (Staphylococcus aureus); test: Inhibition of MecR1 in methicillin-resistant Staphylococcus aureus HEMSA assessed as reduction in cloxacillin MIC at 0.25 mM incubated for 20 hrs by serial dilution broth microplate method; summary of the method: as §1
[25] = target: T1, Methicillin resistance mecR1 protein (Staphylococcus aureus); test: Inhibition of MecR1 in methicillin-resistant Staphylococcus aureus HEMSA assessed as reduction in neomycin MIC at 0.25 mM incubated for 20 hrs by serial dilution broth microplate method; summary of the method: as §1

SMILES: O=C1N/C(=C\c2ccc(Cl)cc2Cl)C(=O)N1CC(O)CN1CCNCC1 (stereo not given)
- MIC (Staphylococcus aureus [1]): > 1000 µM
- inhibition [2]: inactive
- MIC (Staphylococcus aureus [3]): > 1000 µM
- Activity (Staphylococcus aureus [4]): inactive

SMILES: O=C1NC(N2CCNCC2)=N/C1=C\c1cc2ccccc2c2ccccc12
- Activity (Staphylococcus aureus [5]): inactive
- Activity (Staphylococcus aureus [6]): inactive
- Ratio (Staphylococcus aureus [7]): 8
- fold change (FC) [8]: 2
- inhibition [9]: inactive
- inhibition [10]: inactive
- MIC (Staphylococcus aureus [1]): 15.6 µM (≈ 5.56 µg/mL)
- inhibition [11]: inactive
- Activity (Staphylococcus aureus [12]): inactive
- MIC (Staphylococcus aureus [3]): 1.9 µM (≈ 0.677 µg/mL)
- inhibition [13]: inactive
- Activity (Staphylococcus aureus [14]): inactive
- Activity (Staphylococcus aureus [15]): inactive

SMILES: Cc1onc(-c2ccccc2Cl)c1C(=O)N[C@@H]1C(=O)N2[C@@H]1SC(C)(C)[C@@H]2C(=O)O [CLOXACILLIN]
- MIC (Staphylococcus aureus [1]): 160 µM (≈ 69.7 µg/mL)
- MIC (Staphylococcus aureus [3]): 0.42 µM (≈ 0.183 µg/mL)

SMILES: O=C1NC(N2CCNCC2)=N/C1=C\c1cccs1
- Activity (Staphylococcus aureus [5]): inactive
- Activity (Staphylococcus aureus [6]): inactive
- inhibition [16]: inactive
- MIC (Staphylococcus aureus [1]): > 1000 µM
- inhibition [2]: inactive
- inhibition [17]: inactive
- Activity (Staphylococcus aureus [12]): inactive
- MIC (Staphylococcus aureus [3]): > 1000 µM
- Activity (Staphylococcus aureus [14]): inactive
- Activity (Staphylococcus aureus [4]): inactive
- inhibition [18]: inactive
- inhibition [19]: inactive

SMILES: CC1(c2cccc3ccccc23)NC(=O)N(CCCCCN)C1=O (stereo not given)
- MIC (Staphylococcus aureus [1]): 1000 µM (≈ 325 µg/mL)
- inhibition [20]: inactive
- MIC (Staphylococcus aureus [3]): > 1000 µM
- Activity (Staphylococcus aureus [4]): inactive

SMILES: Cc1onc(-c2ccccc2)c1C(=O)N[C@@H]1C(=O)N2[C@@H]1SC(C)(C)[C@@H]2C(=O)O [OXACILLIN]
- Ratio (Staphylococcus aureus [7]): >1500
- MIC (Staphylococcus aureus [1]): 710 µM (≈ 285 µg/mL)
- MIC (Staphylococcus aureus [3]): 0.47 µM (≈ 0.189 µg/mL)

SMILES: O=C1NC(N2CCNCC2)=N/C1=C\c1ccc(Cl)cc1
- MIC (Staphylococcus aureus [1]): 500 µM (≈ 145 µg/mL)
- MIC (Staphylococcus aureus [3]): > 1000 µM
- Activity (Staphylococcus aureus [4]): inactive
- inhibition [21]: inactive

SMILES: O=C1NC(N2CCNCC2)=N/C1=C\c1ccsc1
- Activity (Staphylococcus aureus [5]): inactive
- Activity (Staphylococcus aureus [6]): inactive
- inhibition [22]: inactive
- inhibition [23]: inactive
- inhibition [24]: inactive
- MIC (Staphylococcus aureus [1]): 1000 µM (≈ 262 µg/mL)
- inhibition [20]: inactive
- Activity (Staphylococcus aureus [12]): inactive
- MIC (Staphylococcus aureus [3]): > 1000 µM
- Activity (Staphylococcus aureus [14]): inactive
- inhibition [25]: inactive
- Activity (Staphylococcus aureus [4]): inactive

SMILES: O=C1N/C(=C\c2ccc(Cl)cc2)C(=O)N1CC(O)CN1CCNCC1 (stereo not given)
- MIC (Staphylococcus aureus [1]): 1000 µM (≈ 365 µg/mL)
- MIC (Staphylococcus aureus [3]): > 1000 µM

SMILES: CC1(c2cccc3ccccc23)NC(=O)N(CCCCN)C1=O (stereo not given)
- MIC (Staphylococcus aureus [1]): > 1000 µM
- inhibition [2]: inactive
- MIC (Staphylococcus aureus [3]): > 1000 µM
- Activity (Staphylococcus aureus [4]): inactive

SMILES: O=C(O)c1cn(C2CC2)c2cc(N3CCNCC3)c(F)cc2c1=O [CIPROFLOXACIN]
- Ratio (Staphylococcus aureus [7]): 37
- MIC (Staphylococcus aureus [1]): 14 µM (≈ 4.64 µg/mL)
- MIC (Staphylococcus aureus [3]): 0.38 µM (≈ 0.126 µg/mL)

SMILES: NC[C@@H]1O[C@H](O[C@H]2[C@@H](O)[C@H](O[C@@H]3[C@@H](O)[C@H](N)C[C@H](N)[C@H]3O[C@H]3O[C@H](CN)[C@@H](O)[C@H](O)[C@H]3N)O[C@@H]2CO)[C@H](N)[C@@H](O)[C@@H]1O [FRAMYCETIN]
- Ratio (Staphylococcus aureus [7]): 240
- MIC (Staphylococcus aureus [1]): 240 µM (≈ 148 µg/mL)
- MIC (Staphylococcus aureus [3]): 1 µM (≈ 0.615 µg/mL)

SMILES: COc1ccc(/C=C2\NC(=O)N(CC(O)CNCCCN3CCN(C)CC3)C2=O)cc1 (stereo not given)
- Activity (Staphylococcus aureus [5]): inactive
- Activity (Staphylococcus aureus [6]): inactive
- fold change (FC) [16]: 8
- MIC (Staphylococcus aureus [1]): > 1000 µM
- fold change (FC) [2]: 2
- fold change (FC) [17]: 2
- Activity (Staphylococcus aureus [12]): inactive
- MIC (Staphylococcus aureus [3]): > 1000 µM
- Activity (Staphylococcus aureus [14]): inactive
- Activity (Staphylococcus aureus [4]): inactive
- inhibition [18]: inactive
- fold change (FC) [19]: 2

SMILES: CC1(c2cccc3ccccc23)NC(=O)N(CCCN)C1=O (stereo not given)
- Activity (Staphylococcus aureus [5]): inactive
- Activity (Staphylococcus aureus [6]): inactive
- inhibition [16]: inactive
- MIC (Staphylococcus aureus [1]): > 1000 µM
- inhibition [2]: inactive
- inhibition [17]: inactive
- Activity (Staphylococcus aureus [12]): inactive
- MIC (Staphylococcus aureus [3]): > 1000 µM
- Activity (Staphylococcus aureus [14]): inactive
- Activity (Staphylococcus aureus [4]): inactive
- inhibition [18]: inactive
- inhibition [19]: inactive
